pIC50, pKi: −log10 of the molar value. Converted amounts (≈) assume the structure as drawn.
What was measured:
[1] = test system: Shigella sonnei; experiment: Antimicrobial activity against Shigella sonnei UIH-1 expressing beta-lactamase CTX-M-64 by broth microdilution method; assay type: functional
Outline: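 MICs determined by CLSI broth microdilution on an automated panel system. […] Susceptibility categories assigned by CLSI criteria.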

[2] = test system: Escherichia coli; experiment: Antimicrobial activity against rifampicin-resistant Escherichia coli X1037 transconjugant by broth microdilution method; assay type: functional
[3] = test system: Escherichia coli; experiment: Antimicrobial activity against rifampicin-resistant Escherichia coli X1037 by broth microdilution method; assay type: functional
[4] = test system: Escherichia coli; experiment: Antimicrobial activity against Escherichia coli XL-1 Blue transconjugant harboring beta-lactamase CTX-M-64 by broth microdilution method; assay type: functional
[5] = test system: Escherichia coli; experiment: Antimicrobial activity against Escherichia coli XL-1 Blue harboring plasmid CL1920 by broth microdilution method; assay type: functional
[6] = Inhibition of Shigella sonnei UIH-1 beta-lactamase CTX-M-64 by spectrophotometry in presence of 100 uM nitrocefin
Outline: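 Recombinant CTX-M-64 was expressed from pET29a in E. coli BL21(DE3)pLysS (0.5 mM IPTG, 3 h, 37°C). It was purified by SP cation exchange (MES pH 6.0, NaCl gradient) then gel filtration. Enzyme was preincubated 5 min at 37°C with varied clavulanic acid before adding 100 μM nitrocefin. Hydrolysis was read at 485 nm in 50 mM phosphate pH 7.0, 37°C. IC50 is the inhibitor level halving the rate.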

[7] = test system: Shigella sonnei; experiment: Antimicrobial activity against Shigella sonnei UIH-1 expressing beta-lactamase CTX-M-64 by disk diffusion method; assay type: functional
Outline: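 Non-β-lactam susceptibility determined by CLSI disk diffusion on the clinical isolate. Categories assigned by CLSI criteria.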

[8] = test system: Shigella sonnei; experiment: Antimicrobial activity against Shigella sonnei UIH-1 expressing beta-lactamase CTX-M-64 by disk diffusion method in presence of beta-lactamase inhibitor Sulbactam; assay type: functional
[9] = test system: Escherichia coli; experiment: Antimicrobial activity against Escherichia coli XL-1 Blue transconjugant harboring beta-lactamase CTX-M-64 by disk diffusion method; assay type: functional
Outline: (§1)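 Non-β-lactam agents were tested by CLSI disk diffusion. Susceptibility categories were assigned by CLSI criteria.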

[10] = test system: Escherichia coli; experiment: Antimicrobial activity against Escherichia coli XL-1 Blue harboring beta-lactamase CTx-M-64transconjugant by disk diffusion method in presence of beta-lactamase inhibitor Sulbactam; assay type: functional
[11] = test system: Shigella sonnei; experiment: Activity at Shigella sonnei UIH-1 beta-lactamase CTX-M-64 by spectrophotometry
Outline: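 Recombinant enzyme from E. coli BL21(DE3)pLysS/pET29a, purified by cation exchange and gel filtration. Assays at 37°C in 50 mM phosphate pH 7.0, six substrate concentrations, UV-vis readout. Km and kcat from Michaelis-Menten fits of initial rates.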

[12] = test system: Shigella sonnei; conditions: UIH-1
[13] = test system: Escherichia coli; experiment: Antimicrobial activity against rifampicin-resistant Escherichia coli X1037 transconjugant by disk diffusion method; assay type: functional; outline: as §1
[14] = test system: Escherichia coli; experiment: Antimicrobial activity against rifampicin-resistant Escherichia coli X1037 by disk diffusion method; assay type: functional; outline: as §1
[15] = test system: Escherichia coli; experiment: Antimicrobial activity against Escherichia coli XL-1 Blue harboring plasmid CL1920 by disk diffusion method; assay type: functional
[16] = test system: Shigella sonnei; experiment: Antimicrobial activity against Shigella sonnei UIH-1 expressing beta-lactamase CTX-M-64 by broth microdilution method in presence of 4 ug/ml beta-lactamase inhibitor clavulanic acid; assay type: functional
[17] = test system: Escherichia coli; experiment: Antimicrobial activity against rifampicin-resistant Escherichia coli X1037 transconjugant by broth microdilution method in presence of 4 ug/ml beta-lactamase inhibitor clavulanic acid; assay type: functional
[18] = test system: Escherichia coli; experiment: Antimicrobial activity against rifampicin-resistant Escherichia coli X1037 by broth microdilution method in presence of 4 ug/ml beta-lactamase inhibitor clavulanic acid; assay type: functional
[19] = test system: Escherichia coli; experiment: Antimicrobial activity against Escherichia coli XL-1 Blue transconjugant harboring beta-lactamase CTX-M-64 by broth microdilution method in presence of 4 ug/ml beta-lactamase inhibitor clavulanic acid; assay type: functional
[20] = test system: Escherichia coli; experiment: Antimicrobial activity against Escherichia coli XL-1 Blue harboring plasmid CL1920 by broth microdilution method in presence of 4 ug/ml beta-lactamase inhibitor clavulanic acid; assay type: functional
[21] = test system: Escherichia coli; experiment: Antimicrobial activity against rifampicin-resistant Escherichia coli X1037 by broth microdilution method in presence of beta-lactamase inhibitor clavulanic acid
[22] = test system: Escherichia coli; experiment: Antimicrobial activity against Escherichia coli XL-1 Blue harboring plasmid CL1920 by broth microdilution method in presence of beta-lactamase inhibitor clavulanic acid
[23] = test system: Shigella sonnei; experiment: Antimicrobial activity against Shigella sonnei UIH-1 expressing beta-lactamase CTX-M-64 by broth microdilution method in presence of beta-lactamase inhibitor clavulanic acid
[24] = test system: Escherichia coli; experiment: Antimicrobial activity against rifampicin-resistant Escherichia coli X1037 transconjugant by broth microdilution method in presence of beta-lactamase inhibitor clavulanic acid
[25] = Shigella sonnei, UIH-1, read-out: MIC
[26] = Escherichia coli, XL-1 Blue, read-out: MIC

Structure (SMILES) | MIC [1, 25] [µg/mL] | MIC [2] [µg/mL] | MIC [3] [µg/mL] | MIC [4, 26] [µg/mL] | MIC [5] [µg/mL] | other results
CO/N=C(\C(=O)N[C@@H]1C(=O)N2C(C(=O)[O-])=C(C[n+]3ccn4ncccc43)CS[C@H]12)c1nsc(N)n1 [CEFOZOPRAN] | > 16 | > 16 | ≤ 1 | > 16 | ≤ 1 | –
O=C(O)[C@H]1/C(=C/CO)O[C@@H]2CC(=O)N21 [CLAVULANIC ACID] | – | – | – | – | – | pIC50 [6]: 8.00
CCN1CCN(C(=O)N[C@@H](C(=O)N[C@@H]2C(=O)N3C(C(=O)O)=C(CSc4nnnn4C)CS[C@H]23)c2ccc(O)cc2)C(=O)C1=O [CEFOPERAZONE] | – | – | – | – | – | MIC [7]: 8 µg/mL (≈ 12.4 µM); MIC [8]: 8 µg/mL; MIC [9]: > 32 µg/mL; MIC [10]: > 32 µg/mL
CO/N=C(\C(=O)N[C@@H]1C(=O)N2C(C(=O)O)=C(CSc3nc(=O)c(O)nn3C)CS[C@H]12)c1csc(N)n1 [CEFTRIAXONE] | 1020 (≈ 1850 µM) | 2050 (≈ 3690 µM) | ≤ 0.25 | 2050 (≈ 3690 µM) | ≤ 0.25 | –
O=C(Cc1cccs1)N[C@@H]1C(=O)N2C(C(=O)O)=C(/C=C/c3ccc([N+](=O)[O-])cc3[N+](=O)[O-])CS[C@H]12 | – | – | – | – | – | Km [11]: 14.8 µM; kcat [11]: 252 s⁻¹; kcat/Km [12]: 1.7 ×10⁷ /M/s
C[C@@H](O)[C@H]1C(=O)N2C(C(=O)O)=C(S[C@@H]3CN[C@H](C(=O)N(C)C)C3)[C@H](C)[C@H]12 [MEROPENEM] | ≤ 0.5 | ≤ 0.5 | ≤ 0.5 | ≤ 0.5 | ≤ 0.5 | –
CO[C@@]1(NC(=O)CSC(F)F)C(=O)N2C(C(=O)O)=C(CSc3nnnn3CCO)CO[C@@H]21 [FLOMOXEF] | – | – | – | – | – | MIC [7]: ≤ 1 µg/mL; MIC [13]: ≤ 1 µg/mL; MIC [14]: ≤ 1 µg/mL; MIC [9]: ≤ 1 µg/mL; MIC [15]: ≤ 1 µg/mL
C[C@H]1[C@H](NC(=O)/C(=N\OC(C)(C)C(=O)O)c2csc(N)n2)C(=O)N1S(=O)(=O)O [AZTREONAM] | 32 (≈ 73.5 µM) | 64 (≈ 147 µM) | – | 1020 (≈ 2350 µM) | – | –
CC(=O)OCC1=C(C(=O)O)N2C(=O)[C@@H](NC(=O)Cc3cccs3)[C@H]2SC1 | – | – | – | – | – | Km [11]: 37.9 µM; kcat [11]: 185 s⁻¹; kcat/Km [12]: 4.9 ×10⁶ /M/s
CO[C@@]1(NC(=O)C2SC(=C(C(N)=O)C(=O)O)S2)C(=O)N2C(C(=O)O)=C(CSc3nnnn3C)CS[C@@H]21 (stereo not given in full) [CEFOTETAN] | ≤ 0.5 | ≤ 0.5 | ≤ 0.5 | 8 (≈ 13.9 µM) | ≤ 0.5 | –
CC1(C)S[C@@H]2[C@H](NC(=O)[C@H](N)c3ccccc3)C(=O)N2[C@H]1C(=O)O [AMPICILLIN] | > 16 | > 16 | ≤ 2 | > 16 | ≤ 2 | Km [11]: 19.5 µM; kcat [11]: 36.9 s⁻¹; kcat/Km [12]: 1.9 ×10⁶ /M/s
CO/N=C(\C(=O)N[C@@H]1C(=O)N2C(C(=O)[O-])=C(C[n+]3cccc4c3CCC4)CS[C@H]12)c1csc(N)n1 [CEFPIROME] | > 16 | > 16 | ≤ 1 | > 16 | ≤ 1 | –
C[C@@H](O)[C@H]1C(=O)N2C(C(=O)O)=C(SCCNC=N)C[C@H]12 [IMIPENEM ANHYDROUS] | ≤ 0.5 | ≤ 0.5 | ≤ 0.5 | ≤ 0.5 | ≤ 0.5 | –
Cc1nnc(SCC2=C(C(=O)O)N3C(=O)[C@@H](NC(=O)Cn4cnnn4)[C@H]3SC2)s1 [CEFAZOLIN] | – | – | – | – | – | MIC [7]: > 16 µg/mL; MIC [13]: > 16 µg/mL; MIC [9]: > 16 µg/mL
CC(C)(O/N=C(\C(=O)N[C@@H]1C(=O)N2C(C(=O)[O-])=C(C[n+]3ccccc3)CS[C@H]12)c1csc(N)n1)C(=O)O [CEFTAZIDIME] | 32 (≈ 58.5 µM) | 64 (≈ 117 µM) | ≤ 0.25 | 2050 (≈ 3750 µM) | ≤ 0.25 | MIC [16]: ≤ 0.12 µg/mL; MIC [17]: ≤ 0.12 µg/mL; MIC [18]: ≤ 0.12 µg/mL; MIC [19]: ≤ 0.5 µg/mL; MIC [20]: ≤ 0.12 µg/mL; pKi [6]: < 2.00
CO[C@@]1(NC(=O)Cc2cccs2)C(=O)N2C(C(=O)O)=C(COC(N)=O)CS[C@@H]21 [CEFOXITIN] | ≤ 2 | ≤ 2 | ≤ 2 | 8 (≈ 18.7 µM) | 4 (≈ 9.36 µM) | –
CO/N=C(\C(=O)N[C@@H]1C(=O)N2C(C(=O)[O-])=C(C[N+]3(C)CCCC3)CS[C@H]12)c1csc(N)n1 | > 32 | > 32 | – | > 32 | – | Km [11]: 505 µM; kcat [11]: 67.7 s⁻¹; kcat/Km [12]: 1.3 ×10⁵ /M/s
CO/N=C(\C(=O)N[C@@H]1C(=O)N2C(C(=O)O)=C(COC(C)=O)CS[C@H]12)c1csc(N)n1 [CEFOTAXIME] | 1020 (≈ 2250 µM) | 2050 (≈ 4500 µM) | ≤ 0.25 | – | ≤ 0.25 | MIC [16]: ≤ 0.12 µg/mL; MIC [17]: ≤ 0.12 µg/mL; MIC [18]: ≤ 0.12 µg/mL; MIC [4]: >2048 µg/mL; MIC [19]: ≤ 0.12 µg/mL; MIC [20]: ≤ 0.12 µg/mL; Km [11]: 103 µM; kcat [11]: 197 s⁻¹; kcat/Km [12]: 1.9 ×10⁶ /M/s
CC1(C)S[C@@H]2[C@H](NC(=O)[C@H](N)c3ccc(O)cc3)C(=O)N2[C@H]1C(=O)O [AMOXICILLIN] | 2 (≈ 5.47 µM) | 2 (≈ 5.47 µM) | ≤ 1 | 8 (≈ 21.9 µM) | 2 (≈ 5.47 µM) | MIC [19]: 8 µg/mL; MIC [21]: ≤ 1 µg/mL; MIC [22]: 2 µg/mL; MIC [23]: 2 µg/mL; MIC [24]: 2 µg/mL
N[C@@H](C(=O)N[C@@H]1C(=O)N2C(C(=O)O)=C(Cl)CS[C@H]12)c1ccccc1 [CEFACLOR ANHYDROUS] | > 16 | > 16 | ≤ 2 | > 16 | ≤ 2 | –
COCC1=C(C(=O)O)N2C(=O)[C@@H](NC(=O)/C(=N\OC)c3csc(N)n3)[C@H]2SC1 [CEFPODOXIME] | > 64 | > 64 | ≤ 0.5 | > 64 | ≤ 0.5 | –
CO[C@@]1(NC(=O)CSCC#N)C(=O)N2C(C(=O)O)=C(CSc3nnnn3C)CS[C@@H]21 [CEFMETAZOLE] | – | 1 (≈ 2.12 µM) | ≤ 0.5 | 1 (≈ 2.12 µM) | 1 (≈ 2.12 µM) | MIC [1]: <=0.5 ug ml-1
CN(C)CCn1nnnc1SCC1=C(C(=O)O)N2C(=O)[C@@H](NC(=O)Cc3csc(N)n3)[C@H]2SC1 [CEFOTIAM] | – | – | – | – | – | MIC [7]: > 16 µg/mL; MIC [13]: > 16 µg/mL; MIC [14]: ≤ 8 µg/mL; MIC [9]: > 16 µg/mL; MIC [15]: ≤ 8 µg/mL
CCN1CCN(C(=O)N[C@@H](C(=O)N[C@@H]2C(=O)N3[C@@H]2SC(C)(C)[C@@H]3C(=O)O)c2ccccc2)C(=O)C1=O [PIPERACILLIN] | > 64 | > 64 | ≤ 8 | > 64 | ≤ 8 | –
